Where “and” joins values, the source holds several entries; their conditions need not be identical. Identical values can stand only once.
What was measured:
KB [1] = assay: Cytotoxicity against KB cells after a 3 day incubation; format: functional, Homo sapiens; settings: read-out: ID50 (the source's name)
Method in brief: (§1)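 KB cells (parental ATCC line and resistant variants) exposed to drug at five concentrations […] for 3 days. ID50 is the concentration giving 50% reduction in cell number, derived from the degree of inhibition at the five concentrations.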

Tumor Cell line [2] = assay: Drug molar concentration required to inhibit 50% of human tumor cell growth; format: functional
Method in brief: (§2)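 NCI panel of 54 human tumor lines from eight cancer types, mostly seeded at 20 000 cells/well. Cells were preincubated 24 h without drug, then exposed to five 10-fold dilutions for 48 h, fixed and stained with sulforhodamine B, and read spectrophotometrically. Versus control, GI50 (50% growth inhibition), TGI (0% growth) and LC50 (−50% growth) were calculated; mean graph midpoints average all lines.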

Tumor Cell line [3] = assay: Drug concentration required to inhibit total cell growth; format: functional, Homo sapiens; settings: read-out: Log TGI (converted); method in brief: as §2
Tumor Cell line [4] = assay: Drug concentration required to cause 50% cell death; format: functional, Homo sapiens; settings: Homo sapiens, Tumor Cell line
Method in brief: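 NCI in vitro panel of 54 human tumor cell lines from eight cancer types, mostly seeded at 20 000 cells/well and preincubated 24 h without drug. Five 10-fold dilutions were then added for a further 48 h. Cells were fixed in situ and stained with sulforhodamine B, and bound dye was read spectrophotometrically. LC50 (−50% growth versus control) was taken from five-point dose-response curves and reported as the log10 mean-graph midpoint across lines.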

KB [5] = assay: Inhibitory dose value is the concentration which affords 50% reduction in the number of KB ATCC cells; format: functional; settings: Homo sapiens, read-out: ID50 (the source's name); method in brief: as §1
KB [6] = assay: 50% reduction in the number of KB V20C resistant variant; format: functional, Homo sapiens; settings: read-out: ID50 (the source's name); method in brief: as §1
KB [7] = assay: 50% reduction in the number of KB 7D (topoisomerase II, aMDR) resistant variant; format: functional, Homo sapiens; settings: read-out: ID50 (the source's name); method in brief: as §1
[8] = biological target: DNA topoisomerase II (Homo sapiens) (UniProt P11388+Q02880); assay: 50% inhibition of human DNA topoisomerase II; format: protein assay
Nucleic Acid = assay: Percentage inhibition of cellular protein-DNA complex formation; format: functional; settings: Homo sapiens
KB [9] = assay: 50% reduction in the number of KB ATCC cells; format: functional; settings: Homo sapiens, read-out: ID50 (the source's name); method in brief: as §1
Tumor Cell line [10] = assay: Inhibition of human tumor cell growth; format: functional; method in brief: as §2

**Q.** `CCOC(=O)N1CCC(N[C@@H]2c3cc4c(cc3[C@@H](c3cc(OC)c(O)c(OC)c3)[C@H]3C(=O)OC[C@@H]32)OCO4)CC1` was tested. Which IC50 (KB [1]; Homo sapiens, KB, 72 h) did it give?
**A.** 740 nM

**Q.** And the GI50 (Tumor Cell line [2]; Homo sapiens, Tumor Cell line)?
**A.** 1350 nM

**Q.** And the TGI (Tumor Cell line [3]; Homo sapiens, Tumor Cell line)?
**A.** 7.76 µM

**Q.** Which IC50 (KB [1]) does the source give for `COc1cc([C@@H]2c3cc4c(cc3[C@@H](NCCN3CCOCC3)[C@H]3COC(=O)[C@H]23)OCO4)cc(OC)c1O` [listing 1 of 2 here] here?
**A.** 2000 nM

**Q.** What about the GI50 (Tumor Cell line [2]) of the same molecule?
**A.** 1820 nM

**Q.** And the TGI (Tumor Cell line [3])?
**A.** 11.5 µM

**Q.** For `COc1cc([C@@H]2c3cc4c(cc3[C@@H](NCCN3CCCCC3)[C@H]3COC(=O)[C@H]23)OCO4)cc(OC)c1O`, which IC50 (KB [1]; Homo sapiens, KB, 72 h) is on record?
**A.** 1600 nM

**Q.** What about the LC50 (Tumor Cell line [4]) of the same molecule?
**A.** 36.3 µM

**Q.** What about the GI50 (Tumor Cell line [2]; Homo sapiens, Tumor Cell line) of the same molecule?
**A.** 427 nM

**Q.** And the TGI (Tumor Cell line [3]; Homo sapiens, Tumor Cell line)?
**A.** 3.72 µM

**Q.** `COc1cc([C@@H]2c3cc4c(cc3[C@@H](NC3CCN(Cc5ccccc5)CC3)[C@H]3COC(=O)[C@H]23)OCO4)cc(OC)c1O` was tested. Which IC50 (KB [5]) did it give?
**A.** 27 nM

**Q.** What about the IC50 (KB [1]) of the same molecule?
**A.** 27 nM

**Q.** What about the IC50 (KB [6]) of the same molecule?
**A.** 26 nM

**Q.** And the GI50 (Tumor Cell line [2])?
**A.** 174 nM

**Q.** And the IC50 (KB [7])?
**A.** 0.05 µM

**Q.** What about the TGI (Tumor Cell line [3]) of the same molecule?
**A.** 1.48 µM

**Q.** Which IC50 (KB [1]; Homo sapiens, KB, 72 h) does the source give for `COc1cc([C@@H]2c3cc4c(cc3[C@@H](Nc3ccc(C(=O)O)cc3)[C@H]3COC(=O)[C@H]23)OCO4)cc(OC)c1O` [listing 1 of 3 here] here?
**A.** > 4000 nM

**Q.** And the GI50 (Tumor Cell line [2]; Homo sapiens, Tumor Cell line)?
**A.** 8510 nM

**Q.** What about the TGI (Tumor Cell line [3]) of the same molecule?
**A.** 15.8 µM

**Q.** How did the LC50 (Tumor Cell line [4]) turn out when `COc1cc([C@@H]2c3cc4c(cc3[C@@H](NCCN(C)C)[C@H]3COC(=O)[C@H]23)OCO4)cc(OC)c1O` [listing 1 of 2 here] was run?
**A.** 21.9 µM

**Q.** What about the GI50 (Tumor Cell line [2]; Homo sapiens, Tumor Cell line) of the same molecule?
**A.** 263 nM

**Q.** And the TGI (Tumor Cell line [3]; Homo sapiens, Tumor Cell line)?
**A.** 2.51 µM

**Q.** Which results are given for `COc1cc([C@@H]2c3cc4c(cc3[C@@H](Nc3ccc(C(=O)O)cc3)[C@H]3COC(=O)[C@H]23)OCO4)cc(OC)c1O` [listing 2 of 3 here]?
**A.** GI50 (Tumor Cell line [2]): 12900 nM; TGI (Tumor Cell line [3]): 52.5 µM

**Q.** With `COc1cc([C@@H]2c3cc4c(cc3[C@@H](NCCN(C)C)[C@H]3COC(=O)[C@H]23)OCO4)cc(OC)c1O` [listing 2 of 2 here] as the molecule, how does the ID50 [8] read?
**A.** 25 µM

**Q.** And the Complex formation (Nucleic Acid)?
**A.** 203% and 183%

**Q.** With `COc1cc([C@@H]2c3cc4c(cc3[C@@H](Nc3ccc(C(=O)O)cc3)[C@H]3COC(=O)[C@H]23)OCO4)cc(OC)c1O` [listing 3 of 3 here] as the molecule, how does the ID50 [8] read?
**A.** > 100 µM

**Q.** What about the Complex formation (Nucleic Acid) of the same molecule?
**A.** > 6.9% and 1.9%

**Q.** Which IC50 (KB [9]) does the source give for `COc1cc([C@@H]2c3cc4c(cc3[C@@H](O[C@@H]3O[C@@H]5CO[C@@H](C)O[C@H]5[C@H](O)[C@H]3O)[C@H]3COC(=O)[C@H]23)OCO4)cc(OC)c1O` [ETOPOSIDE] here?
**A.** 320 nM

**Q.** What about the GI50 (Tumor Cell line [10]) of the same molecule?
**A.** 83.2 µM

**Q.** What about the IC50 (KB [1]; Homo sapiens, KB, 72 h) of the same molecule?
**A.** 200 nM

**Q.** And the IC50 (KB [6]; Homo sapiens, KB)?
**A.** 2300 nM

**Q.** What about the IC50 (KB [7]; Homo sapiens, KB) of the same molecule?
**A.** 18 µM

**Q.** And the Complex formation (Nucleic Acid)?
**A.** 100%

**Q.** `COc1cc([C@@H]2c3cc4c(cc3[C@@H](NCCN3CCOCC3)[C@H]3COC(=O)[C@H]23)OCO4)cc(OC)c1O` [listing 2 of 2 here] was tested. Which IC50 (KB [1]; Homo sapiens, KB, 72 h) did it give?
**A.** 4000 nM

**Q.** And the GI50 (Tumor Cell line [2]; Homo sapiens, Tumor Cell line)?
**A.** 2450 nM

**Q.** What about the TGI (Tumor Cell line [3]; Homo sapiens, Tumor Cell line) of the same molecule?
**A.** 10 µM
